Key:
[1] = Diuretic activity at 40 mg/kg (screening dose-94.6 umol/kg) in […] in a one stage experiment; T/C = urine vol of treated rats / urine vol of control rats; format: functional
Method in brief: (§1)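 40 mg/kg given by gavage in 25 mL/kg 0.9% saline with 0.5% (carboxymethyl)cellulose. Four rats per agent, two per metabolism cage; 20 controls; 5 h urine. T/C = treated/control urine volume. Stage-1 T/C of 1.66 or more leads to stage 2; product T/C1·T/C2 of 3.34 or more counts as active.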

[2] = Diuretic activity at 40 mg/kg (screening dose-82.4 umol/kg) in […] in a one stage experiment; T/C = urine vol of treated rats / urine vol of control rats; format: functional; method in brief: as §1
[3] = Diuretic activity at 40 mg/kg (screening dose 84 umol/kg) in […] in a one stage experiment; T/C = urine vol of treated rats / urine vol of control rats; format: functional; method in brief: as §1
[4] = Diuretic activity at 40 mg/kg (screening dose-82.5 umol/kg) in […] in a one stage experiment; T/C = urine vol of treated rats / urine vol of control rats; format: functional; method in brief: as §1
[5] = species on record: Rattus norvegicus; assay: […]; format: ADME, organism-based, Urine; parameters: dose 10 mg/kg, route oral; settings: in vivo, po, 10 mg/kg
Method in brief: (§2)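 Male Sprague-Dawley rats, about 160 g, fasted 24 h and water withheld 1 1/2 h beforehand; food and water withheld during the test. Dosing by gavage with 25 mL/kg 0.9% saline containing 0.5% (carboxymethyl)cellulose, agent dissolved or suspended. Three cages of two rats each per dose, held in metabolism cages. Urine collected over 5 h. Volume given in mL, Na+ in mequiv. Significance versus control at P < 0.05.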

[6] = species on record: Rattus norvegicus; assay: […]; format: ADME, organism-based, Urine; parameters: dose 100 mg/kg, route oral; settings: in vivo, po, 100 mg/kg; method in brief: as §2
[7] = species on record: Rattus norvegicus; assay: […]; format: ADME, organism-based, Urine; parameters: dose 3 mg/kg, route oral; settings: in vivo, po, 3 mg/kg; method in brief: as §2
[8] = species on record: Rattus norvegicus; assay: […]; format: ADME, organism-based, Urine; parameters: dose 0.3 mg/kg, route oral; settings: in vivo, po, 0.3 mg/kg
Method in brief: (§3)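 Dose-response test in male Sprague-Dawley rats of about 160 g, fasted 24 h, with water withheld 1½ h before and during the test. Each rat got a single gavage of 25 mL/kg 0.9% saline with 0.5% carboxymethylcellulose carrying the agent (0.3–100 mg/kg range). Rats were housed two per metabolism cage, and urine was collected for 5 h. Mean urine volume (mL) was compared with controls (P < 0.05).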

[9] = species on record: Rattus norvegicus; assay: […]; format: ADME, organism-based, Urine; parameters: dose 1 mg/kg, route oral; settings: in vivo, po, 1 mg/kg; method in brief: as §3
[10] = tested on: Rattus norvegicus; assay: Mean excretion of potassium in conscious rats at a dose of 10 mg/kg given orally; format: ADME, organism-based; parameters: dose 10 mg/kg, route oral; settings: in vivo, po
Method in brief: (§4)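 Secondary dose-response in male Sprague-Dawley rats (~160 g), fasted and hydrated as in the primary screen. Oral gavage at 0.3-100 mg/kg in 25 mL/kg saline/0.5% CMC, three cages of two rats per dose. Urine collected 5 h; Na, K, Cl, HCO3 measured. Values are mean excretion (mequiv), compared with controls at P < 0.05.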

[11] = tested on: Rattus norvegicus; assay: Mean excretion of potassium in conscious rats at a dose of 100 mg/kg given orally; format: ADME, organism-based; parameters: dose 100 mg/kg, route oral; settings: in vivo, po; method in brief: as §4
[12] = tested on: Rattus norvegicus; assay: Mean excretion of potassium in conscious rats at a dose of 3.0 mg/kg given orally; format: ADME, organism-based; parameters: dose 3 mg/kg, route oral; settings: in vivo, po; method in brief: as §4
[13] = tested on: Rattus norvegicus; assay: Mean excretion of potassium in conscious rats at a dose of 30 mg/kg given orally; format: ADME, organism-based; parameters: dose 30 mg/kg, route oral; settings: in vivo, po; method in brief: as §4
[14] = tested on: Rattus norvegicus; assay: Mean excretion of sodium in conscious rats at a dose of 0.3 mg/kg given orally; format: ADME, organism-based; parameters: dose 0.3 mg/kg, route oral; settings: in vivo, po; method in brief: as §2
[15] = tested on: Rattus norvegicus; assay: Mean excretion of […] in conscious rats at a dose of 1.0 mg/kg given orally; format: ADME, organism-based; parameters: dose 1 mg/kg, route oral; settings: in vivo, po; method in brief: as §2
[16] = tested on: Rattus norvegicus; assay: Mean excretion of sodium in conscious rats at a dose of 10 mg/kg given orally; format: ADME, organism-based; parameters: dose 10 mg/kg, route oral; settings: in vivo, po; method in brief: as §2
[17] = tested on: Rattus norvegicus; assay: Mean excretion of sodium in conscious rats at a dose of 100 mg/kg given orally; format: ADME, organism-based; parameters: dose 100 mg/kg, route oral; settings: in vivo, po; method in brief: as §2
[18] = tested on: Rattus norvegicus; assay: Mean excretion of sodium in conscious rats at a dose of 3.0 mg/kg given orally; format: ADME, organism-based; parameters: dose 3 mg/kg, route oral; settings: in vivo, po; method in brief: as §2
[19] = tested on: Rattus norvegicus; assay: Mean excretion of sodium in conscious rats at a dose of 30 mg/kg given orally; format: ADME, organism-based; parameters: dose 30 mg/kg, route oral; settings: in vivo, po; method in brief: as §2
[20] = tested on: Rattus norvegicus; assay: Mean excretion of chloride in conscious rats at a dose of 1.0 mg/kg given orally; format: ADME, organism-based; parameters: dose 1 mg/kg, route oral; settings: in vivo, po; method in brief: as §4
[21] = tested on: Rattus norvegicus; assay: Mean excretion of chloride in conscious rats at a dose of 10 mg/kg given orally; format: ADME, organism-based; parameters: dose 10 mg/kg, route oral; settings: in vivo, po; method in brief: as §4
[22] = tested on: Rattus norvegicus; assay: Mean excretion of chloride in conscious rats at a dose of 100 mg/kg given orally; format: ADME, organism-based; parameters: dose 100 mg/kg, route oral; settings: in vivo, po; method in brief: as §4
[23] = tested on: Rattus norvegicus; assay: Mean excretion of chloride in conscious rats at a dose of 30 mg/kg given orally; format: ADME, organism-based; parameters: dose 30 mg/kg, route oral; settings: in vivo, po; method in brief: as §4
[24] = tested on: Rattus norvegicus; assay: Mean excretion of chloride in conscious rats at a dose of 3.0 mg/kg given orally; format: ADME, organism-based; parameters: dose 3 mg/kg, route oral; settings: in vivo, po; method in brief: as §4
[25] = tested on: Rattus norvegicus; assay: Mean excretion of Cl- in conscious rats at a dose of 0.3 mg/kg given orally; format: ADME, organism-based, Urine; parameters: dose 0.3 mg/kg, route oral; settings: in vivo, po; method in brief: as §3
[26] = tested on: Rattus norvegicus; assay: Mean excretion of potassium in conscious rats at a dose of 1.0 mg/kg given orally; format: ADME, organism-based; parameters: dose 1 mg/kg, route oral; settings: in vivo, po; method in brief: as §4
[27] = tested on: Rattus norvegicus; assay: Mean excretion of potassium in conscious rats at a dose of 0.3 mg/kg given orally; format: ADME, organism-based; parameters: dose 0.3 mg/kg, route oral; settings: in vivo, po; method in brief: as §4
[28] = Diuretic activity at 40 mg/kg (screening dose-75 umol/kg) in […] in a two stage experiment; T/C1.2 = urine vol of treated rats / urine vol of control rats; format: functional; method in brief: as §1
[29] = Diuretic activity at 40 mg/kg (screening dose-75 umol/kg) in […] in a one stage experiment; T/C = urine vol of treated rats / urine vol of control rats; format: functional; method in brief: as §1
[30] = species on record: Rattus norvegicus; assay: […]; format: ADME, organism-based, Urine; parameters: dose 30 mg/kg, route oral; settings: in vivo, po, 30 mg/kg; method in brief: as §2
[31] = Diuretic activity at 40 mg/kg (screening dose-77.5 umol/kg) in […] in a one stage experiment; T/C = urine vol of treated rats / urine vol of control rats; format: functional; method in brief: as §1

SMILES: CN(C)CC(CN(C)C)c1nnc2n1-c1ccc(Cl)cc1C(c1ccccc1)=NC2
- T/C 1 [1]: 1.22

SMILES: CN(C)CC(c1ccccc1)c1nnc2n1-c1ccc(S(C)(=O)=O)cc1C(c1ccccc1)=NC2 (stereo unspecified)
- T/C 1 [2]: 0.7

SMILES: CN(C)CC(c1ccc(Cl)cc1)c1nnc2n1-c1ccc(Cl)cc1C(c1ccccc1)=NC2 (stereo unspecified)
- T/C 1 [3]: 0.9

SMILES: COC(CN(C)C)c1nnc2n1-c1ccc(Cl)cc1C(c1ccccc1)=NC2 (stereo unspecified)
- T/C 1 [4]: 1.32

SMILES: CN(C)CC(c1ccccc1)c1nnc2n1-c1ccc(I)cc1C(c1ccccc1)=NC2 (stereo unspecified)
- Mean urine volume [5]: 10.8 mL
- Mean urine volume [6]: 14.57 mL
- Mean urine volume [7]: 4.86 mL
- Mean urine volume [8]: 5.09 mL
- Mean urine volume [9]: 4.8 mL
- Mean excretion of K+ [10]: 0.19 m equiv
- Mean excretion of K+ [11]: 0.24 m equiv
- Mean excretion of K+ [12]: 0.23 m equiv
- Mean excretion of K+ [13]: 0.24 m equiv
- Mean excretion of Na+ [14]: 0.75 m equiv
- Mean excretion of Na+ [15]: 0.65 m equiv
- Mean excretion of Na+ [16]: 1.64 m equiv
- Mean excretion of Na+ [17]: 2.09 m equiv
- Mean excretion of Na+ [18]: 0.66 m equiv
- Mean excretion of Na+ [19]: 1.98 m equiv
- Mean excretion of Cl- [20]: 0.7 m equiv
- Mean excretion of Cl- [21]: 1.5 m equiv
- Mean excretion of Cl- [22]: 1.82 m equiv
- Mean excretion of Cl- [23]: 1.73 m equiv
- Mean excretion of Cl- [24]: 0.76 m equiv
- Mean excretion of Cl- [25]: 0.8 m equiv
- Mean excretion of K+ [26]: 0.25 m equiv
- Mean excretion of K+ [27]: 0.18 m equiv
- T/C 1.2 [28]: 9.39
- T/C 1 [29]: 3.26
- Mean urine volume [30]: 12.9 mL

SMILES: Clc1ccc2c(c1)C(c1ccccc1)=NCc1nnc(C(CN3CCOCC3)c3ccccc3)n1-2 (stereo unspecified)
- T/C 1 [31]: 1.46

Reference: ChEMBL document CHEMBL1124476, “1-(2-aminoethyl)-6-aryl-4H- [1,2,4]triazolo[4,3-a][1,4]benzodiazepines with diuretic and natriuretic activity” (J Med Chem, 1989)
